Fibroblast inh: antiproliferative effect on LL 47 fibroblasts – human, LL 47 cells, CellTiter-Glo luminescence, primary screen. LL 47 human lung fibroblast viability, ATP luminescence; stronger effect = lower value. viability, % at 10 µM. 85,000 tested, 1.1% active. AID 719, 2007;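 active = viability at or below 50% in the single dose screen; inactive = viability above 50%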;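 also: compound exposure lasted 72 h before the ATP readout; 100% = median luminescence of untreated cell-only wells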
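Material: human LL 47 lung fibroblast cells; quantity: 1,150 cells/well; medium: IMEM plus 15% FBS; doses: 0.1% DMSO in all compound wells; timing: overnight attachment after seeding, then 72 h compound exposure at 37 °C; detection: CellTiter-Glo luminescence; measure: % viability of median cell-only signal; controls: cell-only wells, no compound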
H69AR inhibit: proliferation blockers of H69AR lung cancer cells, primary screen, cell-based, human, 86K library; 85,000 tested, 6% active; H69AR lung tumor viability, ATP luminescence, 72 h; stronger effect = lower value; AID 598, 2007; viability, % at 10 µM;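 active = viability at or below 40%; inactive = viability above 40%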;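 also: multidrug resistant small cell line overexpressing MRP-1 efflux transporter; 100% = mean luminescence of untreated control wells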
HUVEC prolif 384: inhibitors of HUVEC proliferation, primary screen, cell-based, 384-well; CellTiter-Glo luminescence, 72 h; stronger effect = lower value; viability, % at 10 µM (by protocol); 86,000 tested, 1.1% active; AID 648, 2007;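 active = viability at or below 30%; inactive = viability above 30%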;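 also: 100% = median luminescence of DMSO-only cell control wells on each plate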
Jurkat tox 60K: cytotoxicity toward Jurkat T cells, primary screen, cytotoxicity control, cell-based, Jurkat E6.1, 60K MLSMR library; Jurkat E6.1 viability, ATP luminescence, 48 h; inhibition, % at 4 µM; 56,000 tested, 1.2% active; AID 463, 2006;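 active = inhibition above the mean inhibition of all tested compounds plus 3 SD, cut at about 28% in these data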
Numbers without * were called inactive; x = no result given. A selection: hits, their analogues and other compounds. The true share with any hit is near 6.6%.

SMILES	Fibroblast inh	H69AR inhibit	HUVEC prolif 384	Jurkat tox 60K
COc1ccc(C(C[N+](=O)[O-])c2c(-c3ccccc3)cc3ccccn23)cc1OC (centres undefined)	66	26*	81	x
COc1cc(C2=NOC(C(=O)NCc3ccc(F)cc3)C2)cc(OC)c1OC (centres undefined)	x	x	x	96*
CCOC(=O)Nc1ccc(OC)cc1S(=O)(=O)N1CCCCC1	108	90	87	2
Cc1cc(C)c2ccc(N)nc2c1O	9.4*	14*	76	44*
CN1CCN(C2=C(Cl)C(=O)N(c3ccc(Cl)c(Cl)c3)C2=O)CC1	94	8.5*	88	x
COCC(C)NC(=O)CCS(=O)(=O)c1nc(-c2ccc(OC)cc2)cc(C(F)(F)F)n1 (centres undefined)	x	x	x	6
O=C(OCc1cc(Cl)ccc1OC(F)F)c1cc(S(=O)(=O)O)ccc1O	98	90	106	-7
CCOc1ccc(C(=O)N(Cc2ccc(OC)cc2)Cc2cc3cc(OC)ccc3[nH]c2=O)cc1	86	19*	70	x
Cn1c(=O)cc(OCCCC(=O)NCc2ccccn2)c2ccccc21	97	89	83	-7
O=C(COC(=O)c1cc(-c2ccc(Cl)s2)nc2ccccc12)NCc1ccco1	95	27*	64	x
CN1CC2=Cc3ccccc3OC23Oc2ccccc2C=C3C1	78	21*	31	9
CC(C)Cc1nc2oc3c(N4CCN(C)CC4)ncnc3c2c2c1CCCC2	104	84	94	4
CC(C)(C)c1ccccc1NC(=O)c1ccco1	91	97	87	-4
Cc1cc2ncn(CCOc3ccccc3C#N)c2cc1C	95	82	98	-2
CCC(C(=O)NC(C)(C)C)N(C(=O)Cn1nnc(-c2cccs2)n1)c1cnc2ccccc2c1 (centres undefined)	100	88	100	x
CN(C)S(=O)(=O)c1ccc(-c2csnn2)s1	105	95	91	x
CC1CCC2(CC1)NC(=O)c1ccccc1O2 (centres undefined)	100	94	92	-5
Cc1ccc(NC2=C/C(=N\S(=O)(=O)c3cccs3)c3ccccc3C2=O)c(C)c1	2.2*	2.0*	2.9*	x
Cc1onc(-c2ccccc2Cl)c1C(=O)Nc1ccc(S(=O)(=O)NCC2CCCO2)cc1 (centres undefined)	106	81	104	4
COc1ccc(N(CC(O)Cn2nnc3ccccc32)S(=O)(=O)c2ccc(C)cc2)cc1 (centres undefined)	99	87	112	-2
CCOc1cc(C(=O)N(C)c2ccccc2)cc(OCC)c1OCC	98	91	95	2
COc1ccccc1NC(=O)N1CCc2[nH]c3ccc(Cl)cc3c2C1	85	40	75	-1
Cc1ccc(CSc2nnc(-c3cccnc3)o2)cc1	112	88	104	x
COc1ccc(/C=C/c2ccncc2)c2ccccc12	94	14*	69	x
O=C(NCc1ccco1)c1cc2cc3ccc(Cl)cc3nc2o1	53	9.5*	69	-6
SMILES	Fibroblast inh	H69AR inhibit	HUVEC prolif 384	Jurkat tox 60K
COc1ccc2nc(SCC(=O)Nc3ccc(S(=O)(=O)N4CCCC4)cc3)c(C#N)cc2c1	100	6.0*	91	1
O=S(=O)(NCC1CCCO1)c1ccc(S(=O)(=O)N(Cc2ccccc2F)C2CCCCC2)cc1 (centres undefined)	91	85	92	x
COC(=O)/C(=C\Nc1ccc(OC)cc1)NC(=O)c1ccc(Cl)cc1Cl	88	36*	75	x
CC1CCCN(S(=O)(=O)c2ccc(NC(=O)Cn3nnc(-c4ccccc4F)n3)cc2)C1 (centres undefined)	98	45	63	0
CCOc1ccc(Br)cc1C1C(C(=O)OC)=C(N)Oc2cc(N(C)C)ccc21 (centres undefined)	57	25*	46	x
CCOC(=O)C(C(=O)Nc1cccc(C)c1)C1CCCCC1 (centres undefined)	83	94	95	x
CCN(CC)S(=O)(=O)c1ccc2oc(C(=O)NCc3ccc(F)cc3)c(C)c2c1	90	33*	65	x
Cc1nc2ccc(S(=O)(=O)NC(C(=O)Nc3nc4ccc(Cl)cc4s3)C(C)C)cc2s1 (centres undefined)	96	30*	96	x
Cc1ccc(NC(=O)c2oc3ccc(S(=O)(=O)N4CCOCC4)cc3c2C)cc1C	83	37*	60	0
N=c1c2c(-c3ccccc3)c(-c3ccccc3)n(Cc3ccco3)c2ncn1Cc1ccccc1	32*	9.9*	2.1*	x
CCOC(=O)C1=C(Cn2cnc3ccccc32)NC(=O)NC1c1cc(C)ccc1C (centres undefined)	95	16*	96	-3
O=C(O)C1CC=CCC1C(=O)Nc1ccc2c(c1)OCCO2 (centres undefined)	105	94	87	x
N#Cc1c(N)nc(SCC(=O)C23CC4CC(CC(C4)C2)C3)c(C#N)c1-c1ccc(Cl)cc1	77	16*	53	x
Cc1nn(Cc2cccc(C(=O)NC34CC5CC(CC(C5)C3)C4)c2)c(C)c1Br	91	98	29*	x
O=C(NC1CCCC1)c1cnn2c(C(F)(F)F)cc(-c3ccco3)nc12	78	33*	85	x
Cc1ccccc1Cc1c(C)nc2c(C(=O)NCc3ccc4c(c3)OCO4)cnn2c1C	96	29*	71	x
CC(C)C[C@H](N)c1nnc(S(=O)(=O)Cc2cccc(F)c2)o1	84	x	88	-3
CN(C)S(=O)(=O)c1ccc(C(=O)Nc2nc(-c3cccs3)cs2)cc1	86	83	63	36*
Cc1ccc(NC2=C(Cl)C(=O)OC2OC(=O)c2ccco2)c(C)c1 (centres undefined)	94	51	81	x
N#C/C(=C\c1ccc(Sc2nc3ccccc3[nH]2)o1)c1ccccc1	88	33*	53	x
Cc1coc(NC(=O)CSc2nc(-c3ccncc3)cc(C(F)(F)F)c2C#N)n1	99	38*	88	-3
COc1ccccc1NC(=O)CSc1nnc(-c2ccoc2C)n1CC1CCCO1 (centres undefined)	101	83	97	x
O=C(c1ccc(Cl)c(S(=O)(=O)NCc2ccccc2)c1)N1CCN(c2ccccn2)CC1	94	21*	74	x
CCOC(=O)C(NC(C)=O)C(OC(C)=O)c1cccc(N(CCO)CCO)c1 (centres undefined)	94	95	99	-5
Nc1nc2ccc(O)cc2s1	x	18*	97	x
SMILES	Fibroblast inh	H69AR inhibit	HUVEC prolif 384	Jurkat tox 60K
CCCCCCC1CCC(C(=O)Nn2c(C)nc3ccccc3c2=O)CC1 (centres undefined)	98	35*	113	x
CC1(C)Cc2c(C#N)c(SCc3ccccc3)nc(N3CCOCC3)c2CO1	77	44	80	-5
CCn1c(SCc2ccc(C#N)cc2)nnc1-c1ccc(S(=O)(=O)N2CCCCC2)cc1	87	34*	75	19
O=C(NC1CCCCC1)c1ccccc1NC(=O)C1CC(=O)N(c2ccc(Cl)cc2)C1 (centres undefined)	89	88	37	x
OC(CN1c2ccccc2Sc2ccccc21)Cn1nnc2ccccc21 (centres undefined)	90	25*	60	2
CCC(=O)N1CCc2cc(S(=O)(=O)CCC(=O)Nc3nc(C)cs3)ccc21	88	1.8*	92	0
CCn1c(SCc2ccc(OC)cc2)nnc1-c1ccncc1	100	92	107	3

Screening data from PubChem BioAssay.
